Assay outcomes (PubChem)
Sampled rows, rich in hits. Any-hit rate of the full collection: about 2.8%.
BB579 growth dn: growth inhibitors of yeast BB579 in restrictive medium, primary screen, yeast lifespan-shortening project, S. cerevisiae; 140,000 tested, 0.51% active; OD615, 48 h; AID 804, 2007; inhibition, % at 10 µM;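 active means inhibition above a set limit, 3 SD over the mean compound inhibition, cut at about 44% in these data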
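System: Saccharomyces cerevisiae DeaD strain BB579, replicative lifespan model yeast | Buffer or medium: Restrictive glucose-based CSMM-D medium | Times: 4 h preincubation and 48 h exposure at 30 °C | Detection: OD615 turbidity measurement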
RAM inhibit: inhibitors of the yeast RAM network, primary screen, dse1pr::URA3 reporter, 5-FOA selection; inhibition, % at 50 µM; S. cerevisiae dse1pr::URA3 reporter, 5-FOA growth OD615, 2 d; analog-sensitive cbk1-as2 kinase mutant strain; 190,000 tested, 1.8% active;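 active means inhibition above a set limit, 3 SD over mean compound inhibition, cut at about 8.4% in these data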;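 further: 0% = DMSO-only wells with no growth and 100% = 10 µM 1-NA-PP1 full growth; inhibition rescues growth on 5-FOA so higher OD means more RAM inhibition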
TNAP act hi DEA: TNAP activators at high phosphate acceptor level, primary screen, biochemical, luminescence, uHTS; Alkaline phosphatase, tissue-nonspecific isozyme (Homo sapiens), P05186; purified TNAP, CDP-star luminescence, 1 M DEA, 30 min; active compounds read high; 0 = EDTA background, 1 = DMSO-only activity; activation factor at 20 µM; 200,000 tested, under 10 active;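 active means activation factor at least 2 at 20 µM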
Target sequence (P05186 whole entry, looked up): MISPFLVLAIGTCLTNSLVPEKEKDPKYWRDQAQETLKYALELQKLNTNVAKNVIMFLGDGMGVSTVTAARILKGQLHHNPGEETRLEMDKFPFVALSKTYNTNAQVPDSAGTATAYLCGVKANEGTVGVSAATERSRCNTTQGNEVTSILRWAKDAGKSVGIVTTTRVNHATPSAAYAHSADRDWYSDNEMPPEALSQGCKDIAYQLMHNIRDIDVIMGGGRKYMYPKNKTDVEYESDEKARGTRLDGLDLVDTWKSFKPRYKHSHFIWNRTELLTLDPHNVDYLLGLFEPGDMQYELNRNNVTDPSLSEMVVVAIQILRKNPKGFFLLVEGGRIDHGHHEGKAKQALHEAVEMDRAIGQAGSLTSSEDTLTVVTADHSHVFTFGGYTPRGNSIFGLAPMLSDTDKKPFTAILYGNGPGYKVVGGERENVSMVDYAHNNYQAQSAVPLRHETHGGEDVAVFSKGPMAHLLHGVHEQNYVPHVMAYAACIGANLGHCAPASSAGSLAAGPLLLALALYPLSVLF
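Dosing: 20 µM single point. System: human TNAP. Amount: TNAP 1/800 final. Incubation: 30 min, room temperature. Read-out: TNAP activation factor scaled between EDTA and DMSO control wells. Signal: luminescence from CDP-star hydrolysis. Medium: 1 M DEA, pH 9.8, Mg2+, Zn2+. Control set: EDTA negative control, DMSO positive control.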
TNAP inh no acc: human TNAP enzyme inhibitors, primary screen, biochemical, luminescent, no phosphate acceptor, uHTS | Alkaline phosphatase, tissue-nonspecific isozyme (Homo sapiens), P05186 | purified TNAP, CDP-star luminescence, 30 min | inhibition, % at 20 µM | 200,000 tested, 0.26% active | AID 1012, 2008;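 active means tissue-nonspecific alkaline phosphatase inhibition above about 50% at 20 µM in the single-dose screen, limit read from the data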;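 further: 0% = DMSO negative control and 100% = EDTA positive control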
TNAP inh hi DEA: human TNAP enzyme inhibitors, primary screen, biochemical, luminescent, high phosphate acceptor level, uHTS; Alkaline phosphatase, tissue-nonspecific isozyme (Homo sapiens), P05186; purified TNAP, CDP-star luminescence, 1 M DEA; inhibition, % at 20 µM; 200,000 tested, 0.03% active; AID 1135, 2008;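 active means over 50% inhibition of tissue-nonspecific alkaline phosphatase at 20 µM in the single-dose screen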;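 further: plate controls were DMSO wells for no effect and EDTA-quenched wells as full inhibition for full effect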
Yeast life ext: compounds extending yeast replicative lifespan, primary screen, S. cerevisiae, OD615; inhibition of the nicotinamide effect, % at 10 µM; 130,000 tested, 0.68% active; S. cerevisiae growth with nicotinamide; deaD strain in restrictive glucose medium;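 active means inhibition above a set limit, placed 3 SD over the median of all compounds, cut at about 26% in these data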;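 further: 0% = nicotinamide-treated wells and 100% = cells grown without nicotinamide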
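Assay system: engineered S. cerevisiae DeaD replicative-lifespan strain, galactose-grown log-phase cells; Buffer or medium: CSMM-D glucose medium, restrictive; Probe or stimulus: nicotinamide 1.5 mM; Compound: single dose 10 µM compound, 0.25% DMSO; Schedule: 4 h preincubation then 48 h treatment at 30 °C; Technique: OD615 measurement.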
An asterisk follows results filed as active; . = no result shown.

SMILES | BB579 growth dn | RAM inhibit | TNAP act hi DEA | TNAP inh no acc | TNAP inh hi DEA | Yeast life ext
COc1cccc(NC(=O)CSc2nc3c(c(-c4ccco4)c2C#N)CCCC3)c1 | -16 | 9.2* | 1 | -4 | -3 | -5
COc1cc(OC)c(OC)cc1/C=C/C(=O)c1ccc(NS(=O)(=O)c2ccc(C)cc2)cc1 | -43 | 9.9* | 0.9 | 8 | 10 | 4
CC1(CCc2ccccc2)NC(=S)N(c2ccc(Cl)cc2)N1 (stereo unspecified) | 97* | 0 | 1 | -31 | 3 | -9
COc1ccc(CCNC(=O)Cc2cc(OC)c(OC)cc2Br)cc1OC | . | 2 | 1.1 | -1 | -6 | .
COc1ccc([N+](=O)[O-])cc1NC(=O)CSc1ncccn1 | . | 3 | 1 | -10 | -5 | .
CCS(=O)(=O)n1nc(-c2ccc(Cl)cc2)nc1SC | -15 | 1 | 1 | 61* | 0 | -9
Cc1ccc(C(C(=O)NC(C)(C)C)N(Cc2cccnc2)C(=O)C(=O)NC2CCCCC2)o1 (stereo unspecified) | . | 2 | 1 | -10 | -3 | .
Cc1cc(Br)ccc1OCC(=O)N(Cc1nc(-c2ccccc2)no1)C(C)C | -33 | 11* | 1.1 | -12 | -5 | -12
COc1cc(/C=N/N(C)c2ccccc2)cc(Cl)c1O | 100* | -2 | 1 | -4 | 3 | -13
Cc1ccc(C(=O)NNC(=S)NC(=O)COc2ccccc2)cc1 | -30 | 3 | 1 | -4 | 0 | 0
O=C(O)CCN1C(=O)c2ccc(Oc3ccc4c(c3)C(=O)N(CCC(=O)O)C4=O)cc2C1=O | -48 | 10* | 1 | -7 | -2 | -6
O=C(/C=C/c1cccs1)c1ccc(Br)cc1 | -32 | 2 | 1 | 1 | -1 | -33
O=C(/C=C/c1cccc([N+](=O)[O-])c1)N1CCN(S(=O)(=O)c2cccs2)CC1 | . | -1 | 1 | -7 | 0 | .
O=C(Nc1ccc(F)c(Cl)c1)c1ccc2c(=O)n3c(nc2c1)CCCCC3 | -17 | 3 | 1 | -7 | 1 | -6
COc1ccc(C2CC(c3cccs3)=NN2C(=O)CSc2nc3ccccc3o2)cc1 (stereo unspecified) | -32 | 8.5* | 1 | -10 | -4 | 0
Cn1c2ccccc2c(=O)n2c(=O)c3ccccc3cc12 | 47* | 1 | 1 | -8 | -2 | -7
NCCCCCc1nnc(SCC(=O)c2ccc(Cl)cc2)o1 | -38 | 2 | 1 | -4 | -2 | -7
O=C1c2cccc(OCC(=O)N3CCCc4ccccc43)c2CCN1Cc1ccc(Br)cc1 | -8 | 3 | 1 | -23 | -5 | 2
COc1ccc(C(=O)NC(=S)N2CCN(C)CC2)cc1Br | . | -1 | 1.1 | -12 | -6 | .
O=C(NN=C(Cc1ccccc1)Cc1ccccc1)c1ccccc1F | . | 0 | 1 | -6 | -2 | .
CCOC(=O)Cc1csc(NC(=S)NC(=O)c2ccccc2Br)n1 | -11 | 8.6* | 1 | -1 | 0 | 7
CCOc1cc(NC(=O)c2ccccn2)c(OCC)cc1NC(=O)c1cccc(C)c1 | . | 9.6* | 1 | -10 | -2 | .
CC1CCN(c2nc(-c3ccccc3)cc(C(F)(F)F)n2)CC1 | -68 | 7 | 1 | -11 | -3 | -8
N#Cc1c(-c2ccccc2)c(-c2ccccc2)nn(CC(=O)NNC(=O)Nc2ccccc2)c1=O | -10 | 4 | 1 | -10 | -1 | 62*
O=C(NC12CC3CC(CC(C3)C1)C2)c1ccc(=O)oc1 | -47 | 8.7* | 1.1 | -15 | -6 | -3
Cc1ccc(C(=O)c2no[n+]([O-])c2C(=O)c2ccc(C)cc2)cc1 | 19 | 0 | 1 | -4 | -1 | 27*
O=C(CS(=O)(=O)c1ccccc1)Nc1ccc(Br)cn1 | -25 | 2 | 1 | -1 | 2 | -3
CCN(CC)c1ccc(NC(=S)Nc2ccc(F)cc2)cc1 | . | 3 | 1 | -4 | -1 | .
